Consider five molecules from ChEMBL document CHEMBL1157407, “Inhibitors of bacterial multidrug efflux pumps from the resin glycosides of Ipomoea murucoides” (2008).

≈ marks a conversion by molar mass, not a printed value.

What all share (type): functional
The test system of one assay is HEp-2. Nature of the assay: Cytotoxicity against human Hep2 cells after 72 hrs. The following applies: HEp-2, 72 h, read-out: ED50 (the source's name). In short, it runs like this: (§1)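 Cells grown in RPMI 1640 with 10% fetal bovine serum at 37 °C, 5% CO2, humidified. Log-phase cells treated in triplicate with test samples at 0.16–20 μg/mL for 72 h. Growth read by the NCI sulforhodamine method. ED50 is the dose inhibiting 50% of control growth, estimated from a semilog plot of concentration against percentage of viable cells.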

The subject of assay [1] is Staphylococcus aureus. Nature of the assay: Antimicrobial activity against Staphylococcus aureus ATCC 25923. In short, it runs like this: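 Broth microdilution MIC per NCCLS guidelines, at least in duplicate. Inoculum 5×10^5 cfu prepared in 0.9% saline against a McFarland standard. Cation-adjusted Mueller-Hinton broth with 20 mg/L Ca2+ and 10 mg/L Mg2+. Compounds dissolved in DMSO, then 2-fold serial dilutions, final 1–512 μg/mL; DMSO at most 3.125% v/v. MIC is the lowest concentration giving no visible growth.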

For assay [2], the system named is Staphylococcus aureus. Put plainly: Antimicrobial activity against multidrug-resistant Staphylococcus aureus over expressing NorA MDR efflux pump. The essentials:
(§2)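 Broth microdilution MIC per NCCLS guidelines, at least in duplicate, in cation-adjusted Mueller-Hinton broth (20 mg/L Ca2+, 10 mg/L Mg2+). Strains grown on nutrient agar first. Inoculum 5×10^5 cfu prepared in 0.9% saline against a McFarland standard. Compounds dissolved in DMSO, 2-fold serial dilutions, final 1–512 µg/mL (DMSO ≤3.125% v/v). MIC taken as lowest concentration with no visible growth.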

A further assay deals with KB. Nature of the assay: Cytotoxicity against human KB cells after 72 hrs. Conditions: read-out: ED50 (the source's name). The essentials: as §1
Assay [3] has as its system Staphylococcus aureus. Put plainly: Antimicrobial activity against methicillin-resistant Staphylococcus aureus XU212. In short, it runs like this: as §2
For another assay, the system named is HeLa. Nature of the assay: Cytotoxicity against human HeLa cells after 72 hrs. The following applies: read-out: ED50 (the source's name). The essentials:
as §1

Assay [4] concerns Staphylococcus aureus. Nature of the assay: Antimicrobial activity against epidemic methicillin-resistant Staphylococcus aureus 15 containing mecA gene. The essentials:
as §2

On to `C/C=C(\C)C(=O)O[C@H]1[C@H](O)[C@@H](O)[C@H](O[C@@H]2[C@H]3OC(=O)CCCCCCCCC[C@H](CCCCC)O[C@@H]4O[C@H](C)[C@@H](O)[C@H](O)[C@H]4O[C@@H]4O[C@H](CO)[C@@H](OC(=O)[C@H](C)[C@@H](C)O)[C@H](O)[C@H]4O[C@H](O[C@H]2C)[C@@H]3OC(=O)[C@@H](C)CC)O[C@@H]1C` [ORIZABIN IX], for which the EC50 in the assay on HEp-2, with KB and with HeLa was greater than 20 µg/mL in each case. For the same molecule, the MIC against Staphylococcus aureus [1] is greater than 512 µg/mL; with Staphylococcus aureus [2], 512 µg/mL (≈ 457 µM); with Staphylococcus aureus [3] it was 256 µg/mL (≈ 228 µM); with Staphylococcus aureus [4], 256 µg/mL (≈ 228 µM).
On to `CCCCCCCCCCCC(=O)O[C@H]1[C@H](O[C@@H]2[C@H]3OC(=O)CCCCCCCCC[C@H](CCCCC)O[C@@H]4O[C@H](C)[C@H](O)[C@H](O)[C@H]4O[C@H](O[C@H]2C)[C@@H]3O)O[C@@H](C)[C@H](O[C@@H]2O[C@@H](C)[C@H](OC(=O)[C@@H](C)CC)[C@@H](O)[C@H]2O)[C@H]1O[C@@H]1O[C@@H](C)[C@H](O)[C@@H](O)[C@H]1O` [PESCAPREIN III], for which the results for the EC50 in the assay on HEp-2, in the assay with KB and in the assay on HeLa were 4.7 µg/mL (≈ 3.76 µM), 15.7 µg/mL (≈ 12.5 µM) and greater than 20 µg/mL, respectively. Also, the MIC against Staphylococcus aureus [1], with Staphylococcus aureus [2], in the assay on Staphylococcus aureus [3] and with Staphylococcus aureus [4] was greater than 512 µg/mL throughout.
In the case of `CCCCC[C@H]1CCCCCCCCCC(=O)O[C@H]2[C@@H](O)[C@H](O[C@H]3[C@H](O1)O[C@H](C)[C@H](O)[C@@H]3O)O[C@@H](C)[C@@H]2O[C@@H]1O[C@@H](C)[C@H](O[C@@H]2O[C@@H](C)[C@H](OC(=O)[C@@H](C)CC)[C@@H](O)[C@H]2O)[C@@H](O[C@@H]2O[C@@H](C)[C@H](O)[C@@H](O)[C@H]2O)[C@H]1OC(=O)[C@@H](C)CC` [STOLONIFERIN I], the EC50 in the assay with HEp-2, in the assay with KB and in the assay with HeLa was greater than 20 µg/mL each time. The MIC in the assay on Staphylococcus aureus [1] is greater than 512 µg/mL; against Staphylococcus aureus [2], 64 µg/mL (≈ 55.5 µM); against Staphylococcus aureus [3] it was 256 µg/mL (≈ 222 µM); with Staphylococcus aureus [4], 512 µg/mL (≈ 444 µM).
As for `CCCCC[C@H]1CCCCCCCCCC(=O)O[C@H]2[C@H](O)[C@@H](CO)O[C@@H](O[C@H]3[C@H](O1)O[C@H](C)[C@H](O)[C@@H]3O)[C@@H]2O[C@@H]1O[C@@H](C)[C@H](OC(=O)[C@@H](C)CC)[C@@H](O[C@@H]2O[C@@H](C)[C@H](O)[C@@H](O)[C@H]2O)[C@H]1OC(=O)[C@@H](C)CC` [TRICOLORIN A], the EC50 in the assay on HEp-2 came out at 1.6 µg/mL (≈ 1.56 µM); with KB it was 1 µg/mL (≈ 0.977 µM); with HeLa, 4.7 µg/mL (≈ 4.59 µM). In addition, the minimal inhibitory concentration (MIC) in the assay on Staphylococcus aureus [1] was 16 µg/mL (≈ 15.6 µM); in the assay with Staphylococcus aureus [2], 8 µg/mL (≈ 7.82 µM); in the assay on Staphylococcus aureus [3], 8 µg/mL (≈ 7.82 µM); against Staphylococcus aureus [4], 4 µg/mL (≈ 3.91 µM).
On to `CCCCC[C@H]1CCCCCCCCCC(=O)O[C@H]2[C@H](O)[C@@H](CO)O[C@@H](O[C@H]3[C@H](O1)O[C@H](C)[C@@H](O)[C@@H]3O)[C@@H]2O[C@@H]1O[C@@H](C)[C@H](OC(=O)[C@@H](C)CC)[C@@H](O[C@@H]2O[C@@H](C)[C@H](O)[C@@H](O)[C@H]2O)[C@H]1OC(=O)[C@@H](C)CC` [TRICOLORIN E], for which the EC50 in the assay with HEp-2, in the assay on KB and in the assay on HeLa was greater than 20 µg/mL throughout. The MIC with Staphylococcus aureus [1] stood at 16 µg/mL (≈ 15.6 µM); in the assay on Staphylococcus aureus [2], 8 µg/mL (≈ 7.82 µM); in the assay with Staphylococcus aureus [3], 8 µg/mL (≈ 7.82 µM); against Staphylococcus aureus [4], 8 µg/mL (≈ 7.82 µM).
